Experimental data published in ChEMBL document CHEMBL3576771, “Molecular determinants of biased agonism at the dopamine D₂ receptor” (J Med Chem, 2015).

Molecular target: D(3) dopamine receptor (Homo sapiens, UniProt P35462)
Assay: Displacement of [3H]spiperone from human dopamine D3 receptor transfected in CHO cells after 1 hr by scintillation counting analysis
Type: cell-based
Details: not given

Chain of D(3) dopamine receptor (P35462 whole entry): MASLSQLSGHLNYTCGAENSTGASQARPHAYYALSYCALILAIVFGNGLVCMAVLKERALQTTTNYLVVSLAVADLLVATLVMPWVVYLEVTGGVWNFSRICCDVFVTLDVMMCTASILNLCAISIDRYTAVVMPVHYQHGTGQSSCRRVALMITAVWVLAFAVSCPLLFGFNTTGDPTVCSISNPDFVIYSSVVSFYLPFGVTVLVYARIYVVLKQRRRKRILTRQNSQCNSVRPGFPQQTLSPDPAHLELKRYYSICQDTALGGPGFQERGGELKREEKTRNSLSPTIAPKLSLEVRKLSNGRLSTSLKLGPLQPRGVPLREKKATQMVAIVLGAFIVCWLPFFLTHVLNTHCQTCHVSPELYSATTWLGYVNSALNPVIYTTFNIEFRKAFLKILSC

Ki [nM] | SMILES
0.21 | CCCCn1cc(CCCOc2ccc(C(=O)NCCCCN(CCC)[C@H]3CCc4c(O)cccc4C3)cc2OC)nn1

Molecular target: T1, D(2) dopamine receptor (Homo sapiens, UniProt P14416)
T1 sequence (P14416 whole entry): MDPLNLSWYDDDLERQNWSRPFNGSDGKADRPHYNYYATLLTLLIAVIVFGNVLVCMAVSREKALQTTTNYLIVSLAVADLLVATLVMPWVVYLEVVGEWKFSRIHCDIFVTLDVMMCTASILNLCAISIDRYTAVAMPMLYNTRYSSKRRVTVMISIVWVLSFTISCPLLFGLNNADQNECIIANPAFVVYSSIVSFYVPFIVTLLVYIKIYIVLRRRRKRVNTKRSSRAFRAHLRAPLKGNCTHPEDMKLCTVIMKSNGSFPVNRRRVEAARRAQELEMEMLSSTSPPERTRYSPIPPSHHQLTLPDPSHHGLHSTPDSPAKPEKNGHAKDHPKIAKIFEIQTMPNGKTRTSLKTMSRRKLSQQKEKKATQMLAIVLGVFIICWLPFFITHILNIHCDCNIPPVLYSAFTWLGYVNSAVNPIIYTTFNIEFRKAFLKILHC
Assay: Intrinsic activity at human dopamine D2S receptor expressed in HEK293 cells co-transfected with Galphai2 assessed as [35S]GTPgammaS binding after 30 mins by [35S]GTPgammaS incorporation assay
Type: functional, cell-based
Details: not given

EC50 [nM] | SMILES
4 | CCCCn1cc(CCCOc2ccc(C(=O)NCCCCN(CCC)[C@H]3CCc4c(O)cccc4C3)cc2OC)nn1

Molecular target: not listed separately
Assay: Displacement of [3H]prazosin from poricne cerebral cortex alpha1 adrenergic receptor by scintillation counting analysis
Type: tissue-based, Sus scrofa
Details: not given

Ki [nM] | SMILES
85 | CCCCn1cc(CCCOc2ccc(C(=O)NCCCCN(CCC)[C@H]3CCc4c(O)cccc4C3)cc2OC)nn1

Molecular target: T1, D(2) dopamine receptor
Assay: Intrinsic activity at human dopamine D2S receptor expressed in HEK293 cells co-transfected with Galphai2 assessed as [35S]GTPgammaS binding after 30 mins by [35S]GTPgammaS incorporation assay relative to quinpirole
Type: functional, cell-based
Details: in the assay text read “after 75 mins” for “after 30 mins”
Procedure, shortened: (§1)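 Membranes from HEK293 cells cotransfected with D2L or D2S and PTX-insensitive Gαi2; 30 μg/mL protein, 10 μM GDP and compounds preincubated 30 min at 37 °C, then 0.10 nM [35S]GTPγS added for 75 min at 37 °C; filtration.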

Emax [%] | SMILES
97 | CCCCn1cc(CCCOc2ccc(C(=O)NCCCCN(CCC)[C@H]3CCc4c(O)cccc4C3)cc2OC)nn1

Molecular target: T1, D(2) dopamine receptor
Assay: Intrinsic activity at human dopamine D2L receptor expressed in HEK293 cells co-transfected with Galphai2 assessed as [35S]GTPgammaS binding after 30 mins by [35S]GTPgammaS incorporation assay relative to quinpirole
Type: functional, cell-based
Details: in the assay text read “after 75 mins” for “after 30 mins”
Procedure, shortened: as §1

Emax [%] | SMILES
99 | CCCCn1cc(CCCOc2ccc(C(=O)NCCCCN(CCC)[C@H]3CCc4c(O)cccc4C3)cc2OC)nn1

Molecular target: T2, D(4) dopamine receptor (Homo sapiens, UniProt P21917)
T2 sequence (P21917 whole entry): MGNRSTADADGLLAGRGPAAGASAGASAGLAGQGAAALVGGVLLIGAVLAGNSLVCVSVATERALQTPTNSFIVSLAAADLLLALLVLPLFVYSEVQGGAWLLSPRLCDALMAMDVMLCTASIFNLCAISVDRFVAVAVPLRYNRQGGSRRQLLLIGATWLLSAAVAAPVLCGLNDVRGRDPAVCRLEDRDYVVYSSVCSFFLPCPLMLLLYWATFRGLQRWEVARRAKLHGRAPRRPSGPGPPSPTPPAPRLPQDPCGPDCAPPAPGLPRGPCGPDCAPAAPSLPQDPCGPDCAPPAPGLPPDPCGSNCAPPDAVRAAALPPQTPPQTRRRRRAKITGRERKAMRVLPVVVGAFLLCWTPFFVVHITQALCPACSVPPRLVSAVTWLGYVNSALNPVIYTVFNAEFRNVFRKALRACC
Assay: Displacement of [3H]spiperone from human dopamine D4.4 receptor transfected in CHO cells after 1 hr by scintillation counting analysis
Type: cell-based
Details: not given

Ki [nM] | SMILES
9.4 | CCCCn1cc(CCCOc2ccc(C(=O)NCCCCN(CCC)[C@H]3CCc4c(O)cccc4C3)cc2OC)nn1

Molecular target: T1, D(2) dopamine receptor
Assay: Displacement of [3H]spiperone from human dopamine D2S receptor transfected in CHO cells after 1 hr by scintillation counting analysis
Type: cell-based
Details: not given

Ki [nM] | SMILES
0.54 | CCCCn1cc(CCCOc2ccc(C(=O)NCCCCN(CCC)[C@H]3CCc4c(O)cccc4C3)cc2OC)nn1

Molecular target: D(1B) dopamine receptor (Homo sapiens, UniProt P21918)
Sequence (P21918 whole entry): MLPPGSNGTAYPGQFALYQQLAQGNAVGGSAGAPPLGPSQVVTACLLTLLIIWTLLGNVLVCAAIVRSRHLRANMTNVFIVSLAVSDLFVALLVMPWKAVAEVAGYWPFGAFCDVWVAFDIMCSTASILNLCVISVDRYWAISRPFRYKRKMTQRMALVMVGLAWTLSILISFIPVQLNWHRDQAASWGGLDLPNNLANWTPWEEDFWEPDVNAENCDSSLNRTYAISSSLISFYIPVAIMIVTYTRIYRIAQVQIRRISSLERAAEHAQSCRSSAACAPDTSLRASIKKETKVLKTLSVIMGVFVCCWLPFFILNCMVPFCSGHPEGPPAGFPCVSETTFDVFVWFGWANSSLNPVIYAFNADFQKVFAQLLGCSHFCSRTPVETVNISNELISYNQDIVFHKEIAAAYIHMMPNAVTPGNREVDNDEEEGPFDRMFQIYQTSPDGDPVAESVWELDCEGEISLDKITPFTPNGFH
Assay: Displacement of [3H]SCH23390 from human dopamine D5 receptor transfected in HEK293 cells after 1 hr by scintillation counting analysis
Type: cell-based
Details: not given

Ki [nM] | SMILES
700 | CCCCn1cc(CCCOc2ccc(C(=O)NCCCCN(CCC)[C@H]3CCc4c(O)cccc4C3)cc2OC)nn1

Molecular target: T1, D(2) dopamine receptor
Assay: Intrinsic activity at human dopamine D2L receptor expressed in HEK293 cells co-transfected with Galpha0i assessed as [35S]GTPgammaS binding after 30 mins by [35S]GTPgammaS incorporation assay
Type: functional, cell-based
Details: not given

EC50 [nM] | SMILES
3.1 | CCCCn1cc(CCCOc2ccc(C(=O)NCCCCN(CCC)[C@H]3CCc4c(O)cccc4C3)cc2OC)nn1

Molecular target: T1, D(2) dopamine receptor
Assay: Intrinsic activity at human dopamine D2S receptor expressed in HEK293 cells co-transfected with Galpha0i assessed as [35S]GTPgammaS binding after 30 mins by [35S]GTPgammaS incorporation assay
Type: functional, cell-based
Details: not given

EC50 [nM] | SMILES
2.1 | CCCCn1cc(CCCOc2ccc(C(=O)NCCCCN(CCC)[C@H]3CCc4c(O)cccc4C3)cc2OC)nn1

Molecular target: D(1A) dopamine receptor (Homo sapiens, UniProt P21728)
Sequence (P21728 whole entry): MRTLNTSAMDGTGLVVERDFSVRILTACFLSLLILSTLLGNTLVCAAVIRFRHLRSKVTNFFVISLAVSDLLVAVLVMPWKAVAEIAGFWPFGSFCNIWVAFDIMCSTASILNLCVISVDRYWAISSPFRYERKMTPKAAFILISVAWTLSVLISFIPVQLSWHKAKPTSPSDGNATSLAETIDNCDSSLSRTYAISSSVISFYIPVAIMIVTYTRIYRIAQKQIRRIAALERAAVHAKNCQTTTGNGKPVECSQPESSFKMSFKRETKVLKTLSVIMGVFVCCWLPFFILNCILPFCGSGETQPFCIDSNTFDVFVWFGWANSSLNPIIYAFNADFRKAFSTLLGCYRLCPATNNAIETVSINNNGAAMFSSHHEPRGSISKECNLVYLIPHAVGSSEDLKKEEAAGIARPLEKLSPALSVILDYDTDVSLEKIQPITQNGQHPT
Assay: Displacement of [3H]SCH23390 from human dopamine D1 receptor transfected in HEK293 cells after 1 hr by scintillation counting analysis
Type: cell-based
Details: not given

Ki [nM] | SMILES
2900 | CCCCn1cc(CCCOc2ccc(C(=O)NCCCCN(CCC)[C@H]3CCc4c(O)cccc4C3)cc2OC)nn1

Molecular target: T1, D(2) dopamine receptor
Assay: Intrinsic activity at human dopamine D2S receptor expressed in HEK293 cells co-transfected with Galpha0i assessed as [35S]GTPgammaS binding after 30 mins by [35S]GTPgammaS incorporation assay relative to quinpirole
Type: functional, cell-based
Details: not given
Procedure, shortened: (§2)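 HEK293 membranes cotransfected with D2L or D2S plus PTX-insensitive Gαo1; 30 μg/mL protein with compounds and 10 μM GDP preincubated 30 min, 37 °C; then 0.10 nM [35S]GTPγS for 30 min, 37 °C; GF/B filtration.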

Emax [%] | SMILES
110 | CCCCn1cc(CCCOc2ccc(C(=O)NCCCCN(CCC)[C@H]3CCc4c(O)cccc4C3)cc2OC)nn1

Molecular target: not listed separately
Assay: Displacement of [3H]WAY100635 from poricne cerebral cortex 5-HT1A receptor by scintillation counting analysis
Type: tissue-based, Sus scrofa
Details: not given

Ki [nM] | SMILES
22 | CCCCn1cc(CCCOc2ccc(C(=O)NCCCCN(CCC)[C@H]3CCc4c(O)cccc4C3)cc2OC)nn1

Molecular target: T1, D(2) dopamine receptor
Assay: Intrinsic activity at human dopamine D2L receptor expressed in HEK293 cells co-transfected with Galphai2 assessed as [35S]GTPgammaS binding after 30 mins by [35S]GTPgammaS incorporation assay
Type: functional, cell-based
Details: not given

EC50 [nM] | SMILES
2.9 | CCCCn1cc(CCCOc2ccc(C(=O)NCCCCN(CCC)[C@H]3CCc4c(O)cccc4C3)cc2OC)nn1

Molecular target: T1, D(2) dopamine receptor
Assay: Agonist activity at ARMS2-PK2-tagged human dopamine D2S receptor expressed in HEK293 cells co-expressing (EA)-tagged beta arrestin fusion protein assessed as recruitment of beta-arrestin-2 after 5 hrs by chemiluminescence assay relative to quinpirole
Type: cell-based
Details: not given
Procedure, shortened: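 Transient transfection of D2S (ProLink-tagged) into HEK293 cells stably expressing EA-tagged β-arrestin-2; 5000 cells seeded, 24 h.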

Emax [%] | SMILES
94 | CCCCn1cc(CCCOc2ccc(C(=O)NCCCCN(CCC)[C@H]3CCc4c(O)cccc4C3)cc2OC)nn1

Molecular target: T1, D(2) dopamine receptor
Assay: Displacement of [3H]spiperone from human dopamine D2L receptor transfected in CHO cells after 1 hr by scintillation counting analysis
Type: cell-based
Details: not given

Ki [nM] | SMILES
0.47 | CCCCn1cc(CCCOc2ccc(C(=O)NCCCCN(CCC)[C@H]3CCc4c(O)cccc4C3)cc2OC)nn1

Molecular target: T1, D(2) dopamine receptor
Assay: Intrinsic activity at human dopamine D2L receptor expressed in HEK293 cells co-transfected with Galpha0i assessed as [35S]GTPgammaS binding after 30 mins by [35S]GTPgammaS incorporation assay relative to quinpirole
Type: functional, cell-based
Details: not given
Procedure, shortened: as §2

Emax [%] | SMILES
90 | CCCCn1cc(CCCOc2ccc(C(=O)NCCCCN(CCC)[C@H]3CCc4c(O)cccc4C3)cc2OC)nn1

Molecular target: T1, D(2) dopamine receptor
Assay: Agonist activity at ARMS2-PK2-tagged human dopamine D2S receptor expressed in HEK293 cells co-expressing (EA)-tagged beta arrestin fusion protein assessed as recruitment of beta-arrestin-2 after 5 hrs by chemiluminescence assay
Type: cell-based
Details: not given

EC50 [nM] | SMILES
1.4 | CCCCn1cc(CCCOc2ccc(C(=O)NCCCCN(CCC)[C@H]3CCc4c(O)cccc4C3)cc2OC)nn1

Molecular target: 5-hydroxytryptamine receptor 2A (Homo sapiens, UniProt P28223)
Sequence (P28223 whole entry): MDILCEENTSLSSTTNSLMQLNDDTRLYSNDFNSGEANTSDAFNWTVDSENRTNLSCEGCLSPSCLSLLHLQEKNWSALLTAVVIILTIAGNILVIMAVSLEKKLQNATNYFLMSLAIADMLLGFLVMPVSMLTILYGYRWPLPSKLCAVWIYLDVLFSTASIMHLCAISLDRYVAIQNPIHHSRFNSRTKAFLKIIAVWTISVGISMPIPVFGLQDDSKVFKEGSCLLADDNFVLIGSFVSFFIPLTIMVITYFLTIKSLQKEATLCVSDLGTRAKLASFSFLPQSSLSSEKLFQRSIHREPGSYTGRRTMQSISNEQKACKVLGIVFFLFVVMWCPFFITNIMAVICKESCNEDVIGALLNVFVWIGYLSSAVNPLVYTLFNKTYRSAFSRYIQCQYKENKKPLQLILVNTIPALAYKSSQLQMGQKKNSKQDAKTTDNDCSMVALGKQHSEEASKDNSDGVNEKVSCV
Assay: Displacement of [3H]ketanserin from human 5-HT2A receptor transfected in HEK293 cells by scintillation counting analysis
Type: cell-based
Details: not given

Ki [nM] | SMILES
710 | CCCCn1cc(CCCOc2ccc(C(=O)NCCCCN(CCC)[C@H]3CCc4c(O)cccc4C3)cc2OC)nn1
